Tests used:
Type in all cases: functional
Staphylococcus aureus [1] = test: Bactericidal activity against Staphylococcus aureus ATCC 29213 after 24 hrs; details: ATCC 29213, 24 h
Procedure, shortened: (§1)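 Bactericidal concentration: 0.1 ml from wells at the MIC dilution and the dilutions on either side was streaked onto tryptic soy agar and incubated 24 h. It was taken as the lowest drug concentration giving no growth (100% killing).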

Staphylococcus aureus [2] = test: Antimicrobial activity against methicillin-resistant Staphylococcus aureus clinical isolate by broth dilution method
Staphylococcus aureus [3] = test: Antimicrobial activity against methicillin-resistant Staphylococcus aureus clinical isolate 231 by broth dilution method
Staphylococcus aureus [4] = test: Bactericidal activity against methicillin-resistant Staphylococcus aureus clinical isolate 237 after 24 hrs; details: isolate 237, 24 h; procedure, shortened: as §1
Staphylococcus aureus [5] = test: Bactericidal activity against methicillin-resistant Staphylococcus aureus clinical isolate 255 after 24 hrs; details: isolate 255, 24 h; procedure, shortened: as §1
Staphylococcus aureus [6] = test: Antimicrobial activity against methicillin-resistant Staphylococcus aureus clinical isolate 264 by broth dilution method
Staphylococcus aureus [7] = test: Antimicrobial activity against methicillin-resistant Staphylococcus aureus clinical isolate 255 by broth dilution method
Candida parapsilosis = test: Antimicrobial activity against Candida parapsilosis ATCC 90030 by broth dilution method; details: Lodderomyces parapsilosis
Escherichia coli [8] = test: Bactericidal activity against Escherichia coli ATCC 11229 after 24 hrs; details: ATCC 11229, 24 h
Procedure, shortened: (§2)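 MBC: after MIC determination, 0.1 ml from the MIC well and from two dilutions either side streaked on tryptic soy agar, incubated 24 h; MBC taken as lowest concentration giving no growth (100% kill).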

Staphylococcus aureus [9] = test: Antimicrobial activity against methicillin-resistant Staphylococcus aureus clinical isolate 257 by broth dilution method
Staphylococcus aureus [10] = test: Antimicrobial activity against methicillin-resistant Staphylococcus aureus clinical isolate 259 by broth dilution method
Staphylococcus aureus [11] = test: Antimicrobial activity against methicillin-resistant Staphylococcus aureus clinical isolate 176 by broth dilution method
Escherichia coli [12] = test: Antimicrobial activity against Escherichia coli ATCC 11229 by broth dilution method
Staphylococcus aureus [13] = test: Bactericidal activity against methicillin-resistant Staphylococcus aureus clinical isolate 232 after 24 hrs; details: isolate 232, 24 h; procedure, shortened: as §1
[14] = test system: Staphylococcus epidermidis; test: Antimicrobial activity against Staphylococcus epidermidis ATCC 12228 by broth dilution method
Staphylococcus aureus [15] = test: Antimicrobial activity against methicillin-resistant Staphylococcus aureus clinical isolate 260 by broth dilution method
Staphylococcus aureus [16] = test: Bactericidal activity against methicillin-resistant Staphylococcus aureus clinical isolate 178 after 24 hrs; details: isolate 178, 24 h; procedure, shortened: as §1
Pseudomonas aeruginosa = test: Antimicrobial activity against Pseudomonas aeruginosa ATCC 27853 by broth dilution method
Staphylococcus aureus [17] = test: Antimicrobial activity against methicillin-resistant Staphylococcus aureus clinical isolate 195 by broth dilution method
Staphylococcus aureus [18] = test: Antimicrobial activity against methicillin-resistant Staphylococcus aureus clinical isolate 218 by broth dilution method
Staphylococcus aureus [19] = test: Antimicrobial activity against methicillin-resistant Staphylococcus aureus clinical isolate 225 by broth dilution method
Staphylococcus aureus [20] = test: Antimicrobial activity against methicillin-resistant Staphylococcus aureus clinical isolate 238 by broth dilution method
Staphylococcus aureus [21] = test: Antimicrobial activity against methicillin-resistant Staphylococcus aureus clinical isolate 207 by broth dilution method
Staphylococcus aureus [22] = test: Bactericidal activity against methicillin-resistant Staphylococcus aureus clinical isolate 236 after 24 hrs; details: isolate 236, 24 h; procedure, shortened: as §1
Candida tropicalis = test: Antimicrobial activity against Candida tropicalis ATCC 750 by broth dilution method
Staphylococcus aureus [23] = test: Antimicrobial activity against methicillin-resistant Staphylococcus aureus clinical isolate 178 by broth dilution method
Staphylococcus aureus [24] = test: Bactericidal activity against methicillin-resistant Staphylococcus aureus clinical isolate 260 after 24 hrs; details: isolate 260, 24 h; procedure, shortened: as §1
Staphylococcus aureus [25] = test: Bactericidal activity against methicillin-resistant Staphylococcus aureus clinical isolate 264 after 24 hrs; details: isolate 264, 24 h; procedure, shortened: as §1
Staphylococcus aureus [26] = test: Antimicrobial activity against methicillin-resistant Staphylococcus aureus clinical isolate 205 by broth dilution method
Staphylococcus aureus [27] = test: Bactericidal activity against methicillin-resistant Staphylococcus aureus clinical isolate 235 after 24 hrs; details: isolate 235, 24 h; procedure, shortened: as §1
[28] = test system: Staphylococcus epidermidis; test: Bactericidal activity against Staphylococcus epidermidis ATCC 12228 after 24 hrs; details: ATCC 12228, 24 h; procedure, shortened: as §2
Staphylococcus aureus [29] = test: Antimicrobial activity against methicillin-resistant Staphylococcus aureus clinical isolate 212 by broth dilution method
Candida albicans = test: Antimicrobial activity against Candida albicans ATCC 22019 by broth dilution method
Staphylococcus aureus [30] = test: Bactericidal activity against methicillin-resistant Staphylococcus aureus clinical isolate 259 after 24 hrs; details: isolate 259, 24 h; procedure, shortened: as §1
Staphylococcus aureus [31] = test: Antimicrobial activity against methicillin-resistant Staphylococcus aureus clinical isolate 235 by broth dilution method
Staphylococcus aureus [32] = test: Bactericidal activity against methicillin-resistant Staphylococcus aureus clinical isolate 257 after 24 hrs; details: isolate 257, 24 h; procedure, shortened: as §1
Staphylococcus aureus [33] = test: Antimicrobial activity against methicillin-resistant Staphylococcus aureus clinical isolate 227 by broth dilution method
Staphylococcus aureus [34] = test: Antimicrobial activity against methicillin-resistant Staphylococcus aureus clinical isolate 237 by broth dilution method
Staphylococcus aureus [35] = test: Antimicrobial activity against methicillin-resistant Staphylococcus aureus clinical isolate 232 by broth dilution method
Staphylococcus aureus [36] = test: Bactericidal activity against methicillin-resistant Staphylococcus aureus clinical isolate 238 after 24 hrs; details: isolate 238, 24 h; procedure, shortened: as §1
Staphylococcus aureus [37] = test: Antimicrobial activity against methicillin-resistant Staphylococcus aureus clinical isolate 215 by broth dilution method
Staphylococcus aureus [38] = test: Antimicrobial activity against Staphylococcus aureus ATCC 29213 by broth dilution method
Staphylococcus aureus [39] = test: Antimicrobial activity against methicillin-resistant Staphylococcus aureus clinical isolate 236 by broth dilution method
Staphylococcus aureus [40] = test: Bactericidal activity against methicillin-resistant Staphylococcus aureus clinical isolate 231 after 24 hrs; details: isolate 231, 24 h; procedure, shortened: as §1
Staphylococcus aureus [41] = test: Bactericidal activity against methicillin-resistant Staphylococcus aureus clinical isolate 212 after 24 hrs; details: isolate 212, 24 h; procedure, shortened: as §1
Nakaseomyces glabratus = test: Antimicrobial activity against Candida glabrata ATCC 18804 by broth dilution method

SMILES: CCCCCCCCCCOc1ccc(CNC(CO)(CO)CO)cc1.Cl
- MBC (Staphylococcus aureus [1]): 8 mg/L
- -logMIC (Staphylococcus aureus [2]): 4.842
- MIC50 (Staphylococcus aureus [2]; Staphylococcus aureus): 8 mg/L
- MIC90 (Staphylococcus aureus [2]; Staphylococcus aureus): 8 mg/L
- MIC (Staphylococcus aureus [3]): 8 mg/L
- MBC (Staphylococcus aureus [4]): 16 mg/L
- MBC (Staphylococcus aureus [5]): 8 mg/L
- MIC (Staphylococcus aureus [6]): 2 mg/L
- MIC (Staphylococcus aureus [7]): 4 mg/L
- MIC (Candida parapsilosis): 8 mg/L
- MBC (Escherichia coli [8]): 32 mg/L
- MIC (Staphylococcus aureus [9]): 4 mg/L
- MIC (Staphylococcus aureus [10]): 4 mg/L
- MIC (Staphylococcus aureus [11]): 8 mg/L
- -logMIC (Escherichia coli [12]): 4.1
- MIC (Escherichia coli [12]; Escherichia coli, ATCC 11229): 32 mg/L
- MBC (Staphylococcus aureus [13]): 32 mg/L
- -logMIC [14]: 5
- MIC ([14]; Staphylococcus epidermidis, ATCC 12228): 4 mg/L
- MIC (Staphylococcus aureus [15]): 8 mg/L
- MBC (Staphylococcus aureus [16]): 128 mg/L
- MIC (Pseudomonas aeruginosa): 16 mg/L
- MIC (Staphylococcus aureus [17]): 8 mg/L
- MIC (Staphylococcus aureus [18]): 4 mg/L
- MIC (Staphylococcus aureus [19]): 8 mg/L
- MIC (Staphylococcus aureus [20]): 8 mg/L
- MIC (Staphylococcus aureus [21]): 8 mg/L
- MBC (Staphylococcus aureus [22]): 4 mg/L
- MIC (Candida tropicalis): 8 mg/L
- MIC (Staphylococcus aureus [23]): 8 mg/L
- MBC (Staphylococcus aureus [24]): 16 mg/L
- MBC (Staphylococcus aureus [25]): 2 mg/L
- MIC (Staphylococcus aureus [26]): 8 mg/L
- MBC (Staphylococcus aureus [27]): 4 mg/L
- MBC [28]: 8 mg/L
- MIC (Staphylococcus aureus [29]): 8 mg/L
- MIC (Candida albicans): 4 mg/L
- MBC (Staphylococcus aureus [30]): 4 mg/L
- MIC (Staphylococcus aureus [31]): 4 mg/L
- MBC (Staphylococcus aureus [32]): 8 mg/L
- MIC (Staphylococcus aureus [33]): 4 mg/L
- MIC (Staphylococcus aureus [34]): 16 mg/L
- MIC (Staphylococcus aureus [35]): 16 mg/L
- MBC (Staphylococcus aureus [36]): 8 mg/L
- MIC (Staphylococcus aureus [37]): 4 mg/L
- -logMIC (Staphylococcus aureus [38]): 4.7
- MIC (Staphylococcus aureus [38]; Staphylococcus aureus, ATCC 29213): 8 mg/L
- MIC (Staphylococcus aureus [39]): 4 mg/L
- MBC (Staphylococcus aureus [40]): 8 mg/L
- MBC (Staphylococcus aureus [41]): 128 mg/L
- MIC (Nakaseomyces glabratus): 2 mg/L

Source: ChEMBL document CHEMBL2380298, “Synthesis and antimicrobial activity of novel amphiphilic aromatic amino alcohols” (2013)
